What was measured:
Canis familiaris [1] = experiment: Effect on conversion dose required for arrhythmias in pentobarbital anesthetized dogs; format: functional, Canis lupus familiaris
Outline: (§1)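 Male beagles (12–15 kg) were given pentobarbital 35 mg/kg iv plus 5 mg/kg 15 min later. Ouabain went into the cephalic vein at 50 µg/kg, then 10 µg/kg every 15 min (extra 5 µg/kg if needed) until arrhythmia was sustained. After 30 min of arrhythmia, drug in water was infused iv at 200 µg/kg/min, raised to 500 µg/kg/min after 10 min, until conversion to sinus rhythm. n = 5.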

Canis familiaris [2] = species: Canis familiaris; experiment: Action potential duration at 3 x 10e-4 M measured at 70% repolarization; format: functional, Canis lupus familiaris
Outline: (§2)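 Canine Purkinje fibres superfused with Tyrode's solution (K+ 4.0, Mg2+ 1.0, Ca2+ 4.0, HCO3- 18.0, glucose 5.5 mM), paced at 1000 ms cycle length with 0.5-ms pulses at 1.5× threshold. Transmembrane potentials were recorded with 3 M KCl microelectrodes. Drug was added to the superfusate at 3 × 10^-4 M final and read at stable effect (~30 min). Each cell served as its own control. Values are mean ± SEM, four or five experiments, five tissues per drug from different dogs. Compared by ANOVA/Fisher's LSD.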

Canis familiaris [3] = species: Canis familiaris; experiment: Percent change of action potential duration at 3 x 10e-4 M, measured at 70% repolarization; format: functional, Canis lupus familiaris; outline: as §2
Canis lupus familiaris [4] = species: Canis lupus familiaris; experiment: (§3) Sodium channel inactivating potency at 3*10e-4 M; format: functional
Outline: (§4)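 Recovery from sodium-channel inactivation in paced canine Purkinje fibres: a premature S2 stimulus was given immediately after full repolarization. It was expressed as the ratio of premature to paced action potential rate of rise. Drug was present at 3 × 10^-4 M final, read after ~30 min. Each cell was its own control. Values are mean ± SEM, four or five experiments.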

Canis familiaris [5] = experiment: Effect on ouabain-induced arrhythmias in pentobarbital anesthetized dogs; format: functional, Canis lupus familiaris; outline: as §1
Canis familiaris [6] = species: Canis familiaris; experiment: Effective refractory period at 3 x 10e-4 M in Canine Purkinje fibers; format: functional, Canis lupus familiaris, Purkinje fiber; outline: as §2
Canis familiaris [7] = species: Canis familiaris; experiment: Percent change of action potential duration at 3 x 10e-4 M, measured at 95% repolarization in Canine Purkinje fibers; format: functional, Canis lupus familiaris, Purkinje fiber; outline: as §2
Canis familiaris [8] = experiment: Amplitude when no compound was administered in Canine Purkinje fibers; format: functional, Canis lupus familiaris, Purkinje fiber; outline: as §2
Canis lupus familiaris [9] = species: Canis lupus familiaris; experiment: as §3; format: functional; outline: as §4; remark: listed apart in the source
Canis familiaris [10] = experiment: Percent change in maximal upstroke velocity when 3*10e-4 M compound was administered in Canine Purkinje fibers; format: functional; details: Canis lupus familiaris; Purkinje fiber; outline: as §2
Canis familiaris [11] = experiment: Maximal upstroke velocity when 3*10e-4 M compound was administered in Canine Purkinje fibers; format: functional; details: Canis lupus familiaris; Purkinje fiber; outline: as §2
Canis familiaris [12] = experiment: Action potential duration when no compound was administered in Canine Purkinje fibers measured at 70% repolarization; format: functional, Canis lupus familiaris, Purkinje fiber; outline: as §2
Canis familiaris [13] = experiment: Resting potential when no compound was administered in Canine Purkinje fibers; format: functional, Canis lupus familiaris, Purkinje fiber; outline: as §2
Canis familiaris [14] = experiment: Maximal upstroke velocity when no compound was administered in Canine Purkinje fibers; format: functional; details: Canis lupus familiaris; Purkinje fiber; outline: as §2
Canis familiaris [15] = species: Canis familiaris; experiment: Percent change of resting potential at 3 x 10e-4 M in Canine Purkinje fibers; format: functional, Canis lupus familiaris, Purkinje fiber; outline: as §2
Canis familiaris [16] = species: Canis familiaris; experiment: Resting potential at 3 x 10e-4 M in Canine Purkinje fibers; format: functional, Canis lupus familiaris, Purkinje fiber; outline: as §2
Canis familiaris [17] = species: Canis familiaris; experiment: Amplitude at 3 x 10e-4 M concentration in Canine Purkinje fibers; format: functional, Canis lupus familiaris, Purkinje fiber; outline: as §2
Canis familiaris [18] = species: Canis familiaris; experiment: Percent change of amplitude at 3 x 10e-4 M concentration in Canine Purkinje fibers; format: functional, Canis lupus familiaris, Purkinje fiber; outline: as §2
Canis familiaris [19] = experiment: Effective refractory period when no compound was administered in Canine Purkinje fibers; format: functional, Canis lupus familiaris, Purkinje fiber; outline: as §2
Canis lupus familiaris [20] = species: Canis lupus familiaris; experiment: Sodium channel inactivating potency in the absence of compound (control); format: functional; outline: as §4
Canis familiaris [21] = species: Canis familiaris; experiment: Percent change of effective refractory period at 3 x 10e-4 M, in Canine Purkinje fibers; format: functional, Canis lupus familiaris, Purkinje fiber; outline: as §2
Canis familiaris [22] = species: Canis familiaris; experiment: Action potential duration at 3 x 10e-4 M measured at 95% repolarization in Canine Purkinje fibers; format: functional, Canis lupus familiaris, Purkinje fiber; outline: as §2
Canis familiaris [23] = experiment: Action potential duration when no compound was administered in Canine Purkinje fibers measured at 95% repolarization; format: functional, Canis lupus familiaris, Purkinje fiber; outline: as §2
Rattus norvegicus [24] = experiment: Plasma concentration in rat 4 hr after administration at a dose of 25 mg/kg; format: functional, organism-based; parameters: dose 25 mg/kg
Outline: (§5)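 Fischer 344 rats were given 25 mg/kg in water iv via the jugular vein, three per group. Plasma was taken by cardiac puncture at set times. Parent drug and N-acetyl metabolite were quantified by GC with a nitrogen-phosphorus detector after alkaline extraction with an internal standard. The assay was linear 1–10 µg/mL. Values are mean ± SEM.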

Rattus norvegicus [25] = experiment: Plasma concentration in rat 2 hr after administration at a dose of 25 mg/kg; format: functional, organism-based; parameters: dose 25 mg/kg; outline: as §5
Rattus norvegicus [26] = experiment: Plasma concentration in rat 30 minutes after administration at a dose of 25 mg/kg; format: functional, organism-based; parameters: dose 25 mg/kg; outline: as §5

SMILES | Conversion dose (Canis familiaris [1]) [mg/kg] | APD70 (Canis familiaris [2]) [ms] | APD70 (Canis familiaris [3]) [%] | Na+ inactivation (Canis lupus familiaris [4]) | Ouabain dose (Canis familiaris [5]) [mg/kg] | ERP (Canis familiaris [6]) [ms] | APD95 (Canis familiaris [7]) [%] | Amplitude (Canis familiaris [8]) [mV] | Vmax (Canis familiaris [10]) [%] | Vmax (Canis familiaris [11]) [V s-1] | APD70 (Canis familiaris [12]) [ms] | Resting potential (Canis familiaris [13]) [mV] | Vmax (Canis familiaris [14]) [V s-1] | Resting potential (Canis familiaris [15]) [%] | Resting potential (Canis familiaris [16]) [mV] | Amplitude (Canis familiaris [17]) [mV] | Amplitude (Canis familiaris [18]) [%] | ERP (Canis familiaris [19]) [ms] | Na+ inactivation (Canis lupus familiaris [20]) | ERP (Canis familiaris [21]) [%] | also measured
CCN(CC)CCNC(=O)c1ccc(N)c(C)c1 | 18.3 | 244 | -16 | 0.88 | 0.065 | 283 | -7 | 129 | -39 | 282 | 292 | -89 | 462 | -4 | -85 | 114 | -12 | 303 | 0.96 | -6 | Na+ inactivation (Canis lupus familiaris [9]): -9%; APD95 (Canis familiaris [22]): 336 ms; APD95 (Canis familiaris [23]): 363 ms
CCN(CC)CCNC(=O)c1ccc(N)cc1 [PROCAINAMIDE] | 19 | 284 | 1 | 0.96 | 0.068 | 321 | 5 | 127 | -31 | 345 | 285 | -93 | 501 | -2 | -91 | 119 | -7 | 308 | 1 | 6 | Na+ inactivation change (Canis lupus familiaris [4]): -3%; Plasma concentration (Rattus norvegicus [24]): 2.3 µg/mL; Plasma concentration (Rattus norvegicus [25]): 0.36 µg/mL; APD95 (Canis familiaris [22]): 361 ms; Plasma concentration (Rattus norvegicus [26]): 2.29 µg/mL; APD95 (Canis familiaris [23]): 347 ms
CCN(CC)CCNC(=O)c1cc(C)c(N)c(C)c1 | 14.3 | 227 | -37 | 0.91 | 0.069 | 282 | -17 | 131 | -38 | 387 | 363 | -92 | 632 | -12 | -81 | 117 | -11 | 351 | 0.99 | -18 | Na+ inactivation (Canis lupus familiaris [9]): -7%; APD95 (Canis familiaris [22]): 353 ms; APD95 (Canis familiaris [23]): 426 ms
